# Assay results gathered from unrelated publications.
# Each line is one published result; the experiments were not run side by side. pIC50: −log10 of the molar value.
# Observed: cell growth or viability
SMILES,cell line,assay,conditions,measurement,value
c1cc(CN2CCCNCCNCCCNCC2)ccc1CN1CCCNCCNCCCNCC1,TZM-bl,,,CC50,> 1 µM
CC[C@H](C)C(=O)O[C@H]1C[C@@H](C)C=C2C=C[C@H](C)[C@H](CC[C@@H]3C[C@@H](O)CC(=O)O3)[C@H]21,SW-620,SRB,72 h,pIC50,7.10
C=C(C)[C@H](CCC(C)(C)O)Cc1c(O)cc(OC)c2c1O[C@H](c1ccc(O)cc1O)CC2=O,MCF7,MTT,48 h,pIC50,< 4.00
CC(C)(C)CC(C)(C)Nc1c(-c2ccccc2)nc2ncccn12,MCF7,MTT,"25 µM, 48 h",viability,44.9%
CC1(C)CC[C@]2(C)CC[C@]3(C)[C@H]4CC=C5[C@@H](CC[C@H](O)C5(C)C)[C@]4(C)CC[C@@]3(C)[C@@H]2C1,HEp-2,WST-1,,pIC50,4.32
C[C@@H]1[C@H](O)[C@@H](C)/C=C/C=C/C=C/C=C/C=C/C=C/C=C/[C@H](O[C@@H]2O[C@H](C)[C@@H](O)[C@H](N)[C@@H]2O)C[C@@H]2O[C@](O)(C[C@@H](O)C[C@@H](O)[C@H](O)CC[C@@H](O)C[C@@H](O)CC(=O)O[C@H]1C)C[C@H](O)[C@H]2C(=O)O,THP-1,MTT,72 h,CC50,3.6 µM
C[C@@H]1O[C@@H](OC[C@H]2O[C@@H](Oc3c(-c4ccc(O)c(O)c4)oc4cc(O)cc(O)c4c3=O)[C@H](O)[C@@H](O)[C@@H]2O)[C@H](O)[C@H](O)[C@H]1O,TZM-bl,MTT,48 h,CC50,> 250 µg/mL
OC[C@@H]1[C@@H](O)[C@H](O)[C@@H](O)CN1CC/C=C/CCOc1cc(F)ccc1F,MDBK,MTT,,CC50,> 500 µM
O=[N+]([O-])c1ccc(-c2nc3cc(Cl)ccc3[nH]2)o1,HEp-2,resazurin,72 h,CC50,5 µM
CC(=O)OC1c2c(ccc3ccc(=O)oc23)OC(C)(C)C1OC(=O)C(C)(O)C(C)O (stereo not drawn),HEp-2,WST-1,,pIC50,4.95
CCCCCCCCCCCCCCCCOP(=O)([O-])OCC[N+](C)(C)C,THP-1,,72 h,CC50,> 40 µM
COC(=O)[C@]1(O)C[C@@H](O)[C@@H](O)[C@H](OC(=O)/C=C/c2ccc(O)c(O)c2)C1,HEp-2,WST-1,,pIC50,4.67
O=[N+]([O-])c1ccc(-c2nc3cc(F)ccc3[nH]2)o1,HEp-2,resazurin,72 h,CC50,3.1 µM
C[C@H]1[C@H](C)CC[C@]2(C(=O)O)CC[C@]3(C)C(=CC[C@@H]4[C@@]5(C)CC[C@H](O)C(C)(C)[C@@H]5CC[C@]43C)[C@H]12,WS1,,48 h,pIC50,4.85
CC(=O)O[C@@H]1c2c(ccc3ccc(=O)oc23)OC(C)(C)[C@@H]1OC(=O)C1(C)OC1C (stereo partly drawn),HEp-2,WST-1,,pIC50,4.44
